Source: PubChem BioAssay
This is a sample that favours compounds with a hit; in the whole collection about 0.7% have one here.
RAD54 inh – inhibitors of human RAD54 branch migration, primary screen, biochemical, fluorescence, single point; RAD54 Holliday junction branch migration, FAM/BHQ fluorescence; DNA repair and recombination protein RAD54-like (Homo sapiens), Q92698; 360,000 tested, 0.14% active; inhibition, % at 10.4 µM;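 active = mean normalized replicate activity at least 40 and at least half of replicates scoring 40 or more; inconclusive = only one of the two criteria met; inactive = mean below 40 and under half of replicates reaching 40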;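 note: inhibitors cause a drop in the FAM fluorescence signal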
CaV13 ICDI inh – Primary screen for inhibitors of IQ motif and Ca2+-dependent inactivation inhibitor domain binding in CACNA1D, Förster resonance energy transfer in living cells, …. HEK cells, CFP/YFP FRET ICDI-IQ, plate reader, 10 min; percent FRET-ratio fall versus neutral wells. inhibition, % at 12.3 µM. AID 743397. 340,000 tested, 0.098% active;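 active = mean replicate inhibition of at least 30% and at least 1% of replicates passing that level; inconclusive = only one of the two criteria is met; inactive = neither criterion is met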
RAD52 anneal inh – RAD52 DNA annealing inhibitors, primary screen, biochemical, FRET, single point, set 2; DNA repair protein RAD52 homolog (Homo sapiens), P43351; recombinant RAD52 DNA annealing, FRET fluorescence; inhibition, % at 18.7 µM; 360,000 tested, 0.46% active;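 active = every replicate showing at least 50% inhibition; inconclusive = mean inhibition at least 50% but not in every replicate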
Target sequence (P43351 whole entry, looked up): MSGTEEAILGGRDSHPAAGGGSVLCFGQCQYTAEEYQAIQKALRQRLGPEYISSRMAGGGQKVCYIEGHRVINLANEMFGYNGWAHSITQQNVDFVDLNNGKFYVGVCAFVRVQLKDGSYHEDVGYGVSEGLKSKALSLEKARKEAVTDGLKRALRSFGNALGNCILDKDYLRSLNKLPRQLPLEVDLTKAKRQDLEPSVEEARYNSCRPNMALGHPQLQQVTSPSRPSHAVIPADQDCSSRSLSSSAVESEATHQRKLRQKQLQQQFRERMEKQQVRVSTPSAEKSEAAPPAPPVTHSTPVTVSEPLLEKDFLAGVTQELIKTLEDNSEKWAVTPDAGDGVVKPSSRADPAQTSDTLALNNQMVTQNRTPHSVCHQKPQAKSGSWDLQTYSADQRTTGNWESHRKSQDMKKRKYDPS
N-glyco inh – increase of ERlucT glycosylation luciferase signal, primary screen, N-linked glycosylation inhibitor project, D54 ERlucT cells, luminescence, set 2; reporter increase, % at 12.5 µM; 360,000 tested, 0.23% active; D54 ERlucT glycosylation luciferase reporter, 24 h; percent of 100 nM tunicamycin response;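 active = mean luciferase reporter signal, scaled so untreated is 0 and the glycosylation-blocking control 100, at or above a set limit in every replicate; inconclusive = mean reaches the limit but not every replicate does; inactive = mean below the limit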;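 note: luciferase carries N-glycosylation sites so blocking glycosylation raises the light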
FN deposit inh – inhibitors of fibronectin matrix deposition, primary screen, AH1F cells, Alexa488-fibronectin fluorescence, plate reader; AID 743247, 2014; inhibition, % at 12.6 µM; 350,000 tested, 0.086% active; AH1F fibroblasts, overnight;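 active = mean inhibition across replicates of 30% or more, regardless of how many single replicates reach that level; inconclusive = mean under 30% yet at least half of replicates reach 30%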
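Assay system: AH1F fibroblasts assembling fluorescent fibronectin matrix; Amount: 10000 AH1F cells per well; Buffer or medium: DMEM, 2% serum; Probe or stimulus: Alexa488-fibronectin, 24 nM final in well; Doses: single compound dose, delivered by pin transfer; Incubation: 1 h adhesion, overnight exposure; Measured by: fluorescence 485/525 nm; Read-out: fibronectin deposition inhibition.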
DNA binder FP – DNA-binding compounds via dye displacement, dose response, artefact control for RAD52 inhibitor project, biochemical, fluorescence polarization, cherry-pick; AC50, µM; 1,000 tested, 8% active; Salmon sperm DNA/acridine orange FP displacement; shares compounds with RAD52 anneal inh;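 active = fitted half-maximal concentration for signal loss at or below twice the highest dose tested, in every separate run, actives reach about 64 µM in these data; inconclusive = runs disagree, or flat partial signal loss, or poor fit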
Hits are given with their value; 0 = inactive; ? = inconclusive; - = no result given.

SMILES	RAD54 inh	CaV13 ICDI inh	RAD52 anneal inh	N-glyco inh	FN deposit inh	DNA binder FP
CCOC(=O)c1c(N)n(-c2ccc(N)cc2)c2nc3ccccc3nc12	-	0	0	0	-	-
C[C@@H]1CN([C@@H](C)CO)C(=O)c2cc(NS(=O)(=O)c3ccccc3)ccc2O[C@@H]1CN(C)Cc1ccncc1	0	-	0	-	0	-
NCCCC[C@H]1CNC(=S)N1CC1CCCCC1	0	0	84.6	0	0	0
Cc1cc(N=Cc2c(O)n(-c3ccc(C)c(C)c3)c(=O)c3ccccc23)no1	-	0	-	-	0	-
CN(C)CCCNC(=S)N(CCN(C)C)Cc1cc2cc3c(cc2[nH]c1=O)OCCO3	0	0	83.9	0	0	0
CC1=Nc2cc(C(=O)NCCCN3CCN(C)CC3)ccc2Sc2ccc(C)cc21	0	0	77.3	0	0	0
CCOc1cccc2sc(N(CCCN(C)C)C(=O)c3ccc(S(=O)(=O)N4CCc5ccccc5C4)cc3)nc12	0	-	54.9	0	-	0
CNC(C)C(=O)NC(C(=O)N1CCCC1C(=O)Nc1ccc2[nH]ccc2c1)C(C)C (stereo not drawn)	0	0	95.6	0	0	0
CN1CCN(c2cc(-c3cc(O)c4ncccc4c3)ccn2)CC1	0	0	106.9	0	0	0
CCN(CC)CCCNc1nc2ccccc2c2[nH]c3ccc(OC)cc3c12	-	0	105.5	0	0	6.48µM
COc1ccc(OC)c2nc3c(C(=O)NCCN(C)C)cccc3nc12	-	0	104.6	91.1	0	4.71µM
CCN1CCN(Cc2ccc(NC(=O)c3ccc(C)c(NC(=O)c4csc(-c5ccncc5)n4)c3)cc2C(F)(F)F)CC1	0	0	74.8	0	0	0
Cc1ccc(OCC(O)CNC2CCCC2)c(C)c1 (stereo not drawn)	0	0	0	0	0	-
CN1CCCCN2[C@H](CO)[C@@H](c3ccc(-c4ccc(F)cc4)cc3)[C@@H]2C1	0	-	0	-	0	-
CCN(CC)CCNc1ccc(C)c2sc3ccc(O)cc3c(=O)c12	-	0	75.7	54.1	0	10.1µM
CCN1CCN(Cc2ccc(NC(=O)c3cc(NC(=O)c4cncc(-c5cccs5)c4)cc(OC)c3)cc2C(F)(F)F)CC1	0	0	75.8	0	0	0
O=C(N[C@H]1C[C@@H]2O[C@@H](CO)CC[C@@H]2O[C@@H]1CCc1ccc(C#CC2CC2)cc1)c1cccc(F)c1	-	-	0	-	-	-
CCCC(=O)Nc1ccc2c(c1)C(=O)N(C)C[C@H](OC)[C@H](C)CN(CCC(F)(F)F)[C@@H](C)CO2	0	-	0	-	0	-
COc1ccc(-c2csc(N(CCCN(C)C)C(=O)c3ccc(Br)cc3)n2)cc1	0	0	58.1	0	0	0
NC(=NCc1ccc2c(c1)OCO2)NC(=O)c1ccccc1	-	0	51.2	0	0	0
Cc1cc(N2CCC(N(C)C3CCCC3)CC2)nc2cc(O)ccc12	0	0	103.0	0	0	0
COc1ccc(NC(=S)NC23CN4CN(CN(C4)C2)C3)cc1	0	0	-	0	0	-
COc1cc2nc(Nc3ccc(C)c(C)c3)nc(N)c2cc1OC	0	0	90.5	0	0	0
COc1cc2nc(N(CCCN(C)C)C(=O)c3ccc(S(=O)(=O)N4CCc5ccccc54)cc3)sc2cc1OC	0	0	69.9	0	0	0
COc1cccc(CNC(=O)C[C@H]2C=C[C@H](NC(=O)C3CCC3)[C@H](CO)O2)c1	0	-	0	-	-	-
SMILES	RAD54 inh	CaV13 ICDI inh	RAD52 anneal inh	N-glyco inh	FN deposit inh	DNA binder FP
Cc1ccc2sc(N(CCCN(C)C)C(=O)CN3C(=O)c4ccccc4C3=O)nc2c1C	0	0	68.9	0	0	0
CN(C)CCCn1c(=O)n(CCc2ccccc2)c(=O)c2c3c(sc21)CCCCC3	0	0	55.7	0	0	0
CN(C)CC#Cc1ccc([C@H]2[C@H]3CN(CC4CC4)CCCCN3[C@H]2CO)cc1	0	-	0	-	-	-
NC(N)=NC(N)=Nc1cccc2ccccc12	0	0	0	0	0	-
Cc1ccc(S(=O)(=O)Nc2ccc3c(c2)C(=O)N([C@@H](C)CO)C[C@H](C)[C@@H](CN(C)C(=O)Nc2ccc(C(F)(F)F)cc2)OCCCC[C@H](C)O3)cc1	0	-	0	-	0	-
OCCN1CCN(CC(O)COc2ccc(C34CC5CC(CC(C5)C3)C4)cc2)CC1 (stereo not drawn)	-	0	56.8	0	0	0
COCCN1CCn2c(nc3cc(Nc4nnc(C)c5ccccc45)ccc32)C1	-	0	72.3	0	0	0
Cc1nc2cc(N)ccc2n1C1CCCCC1	-	0	90.6	0	0	0
COc1cc(C(=O)N2CCC(N3CCN(C)CC3)CC2)ccc1Nc1ncc2c(n1)N(C)c1ccccc1C(=O)N2C	-	0	76.7	-	0	0
CCOc1ccc(NC(=O)c2cc(S(=O)(=O)N3CCOCC3)cs2)cc1	0	-	0	0	-	-
CC(C)C#Cc1ccc2c(c1)O[C@H](CN(C)S(C)(=O)=O)[C@@H](C)CN([C@H](C)CO)S2(=O)=O	0	-	0	-	0	-
CN1CCN(c2ccc(Cl)cc2NC(=O)CCN2C(=O)c3ccccc3C2=O)CC1	-	0	82.6	0	-	0
CN(C)CCCN(C(=O)CCc1ccccc1)c1nc2c(F)cccc2s1	0	0	-	0	-	-
Cc1ccc(-c2csc(N(CCCN(C)C)C(=O)c3ccco3)n2)cc1	-	0	63.7	0	0	0
CCC(=O)N1C[C@@H](C)[C@@H](OC)CN(C)C(=O)c2cc(NC(=O)c3cnccn3)ccc2OC[C@H]1C	-	-	-	-	0	-
COc1ccc2sc(N(CCCN(C)C)C(=O)c3ccc(S(=O)(=O)N4CCCc5ccccc54)cc3)nc2c1	0	0	76.6	0	-	0
C=CCN1C(=O)[C@@]2(O[C@@H](CCn3cc([C@H](O)c4ccccc4)nn3)[C@H]([Si](C)(C)c3ccc(OC)cc3)[C@H]2C)c2cc(N3C(=O)c4cccc5cccc3c45)ccc21	0	-	0	-	-	-
Cc1nc2cc(C(=O)O)ccc2n1C1CCCCC1	0	0	0	0	-	-
COc1ccc(S(=O)(=O)N(C)C[C@H]2Oc3ccc(NC(=O)Nc4ccccc4)cc3C(=O)N([C@@H](C)CO)C[C@H]2C)cc1	0	-	0	-	-	-
C/C(=N\NC(=O)c1c(Cl)c(C)nn1C)c1ccc(NC(=O)C2CCC2)cc1	0	0	0	0	0	-
C[C@@H]1CN([C@@H](C)CO)C(=O)c2cccc(NC(=O)NC3CCCCC3)c2O[C@H]1CN(C)C(=O)Nc1ccc(F)cc1	0	-	0	-	-	-
C[C@H]1CN([C@@H](C)CO)C(=O)c2ccccc2-c2ccccc2CO[C@@H]1CN(C)C(=O)NC1CCCCC1	0	-	0	-	0	-
CCC(=O)N1[C@H](CN(CC)C(C)=O)[C@@H](c2ccc(-c3cccnc3)cc2)[C@@H]1CO	0	-	0	-	-	-
O=C(COC(=O)c1cc(Cl)ccc1[N+](=O)[O-])Nc1cccc2ccccc12	-	0	0	0	0	-
Cc1c2cnn(-c3ccccc3)c(=O)c2c(C)n1CCCC(=O)NCCN1CCN(C)CC1	-	0	57.9	0	0	0
